Measurements reported in ChEMBL document CHEMBL1932932, “Natural product libraries to accelerate the high-throughput discovery of therapeutic leads” (J Nat Prod, 2011).
≈ marks a conversion by molar mass, not a printed value. Calls of active or inactive are those of the source. The calls are words filed in the database; no cut-off is given here.

What was measured:
[1] = system: Trypanosoma brucei brucei; experiment: Antitrypanosomal activity against Trypanosoma brucei brucei clone 427-221a assessed as growth inhibition after 40 hrs by ATP-bioluminescence assay; assay type: functional, organism-based
Summary of the method: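 Bloodstream-form parasites (1×10^4/well) were grown in HMI-9 with 10% FBS, 10% Serum Plus and penicillin/streptomycin at 37 °C, 5% CO2. Samples were tested at 12.5 and 1.25 µg/mL, or serially diluted 25–0.001 µg/mL for IC50, at 0.5% final DMSO. Incubation was 40 h. ATP was read by CellTiter-Glo. Log10 signals were converted to % inhibition against 0.5% DMSO and 50 µM thimerosal controls, and curves were fitted.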

[2] = Antiproliferative activity against human H522-T1 cells assessed as cell viability after 96 hrs by CellTiter-Glo luminescence assay; assay type: functional, cell-based; conditions: H522-T1, 96 h
Summary of the method: (§1)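 Cells grown in 96-well plates with no compound or continuous exposure to 1.5–50 000 nM for 96 h. Growth was read by CellTiter-Glo luminescence. IC50 is the concentration giving 50% growth inhibition versus untreated cells. Two separate replicate experiments were run.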

U-937 = experiment: Antiproliferative activity against human U937 cells assessed as cell viability after 96 hrs by CellTiter-Glo luminescence assay; assay type: functional, cell-based; conditions: U-937, 96 h; summary of the method: as §1
MDA-MB-435 = experiment: Antiproliferative activity against human MDA-MB-435 cells assessed as cell viability after 96 hrs by CellTiter-Glo luminescence assay; assay type: functional, cell-based; conditions: MDA-MB-435, 96 h; summary of the method: as §1
HeLa [3] = experiment: Induction of microfilament disruption in human HeLa cells at 20 ug/ml after 24 hrs by Hoechst staining-based fluorescence microscopic analysis; assay type: functional, cell-based
Summary of the method: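 HeLa cells (1500/well, 384-well) were seeded and incubated overnight at 37 °C, 5% CO2, then samples were pin-transferred. After 24 h cells were fixed in 4% formaldehyde for 20 min, permeabilised with 0.5% Triton X-100 for 10 min and blocked with 2% BSA. Actin was stained with rhodamine-phalloidin and DNA with Hoechst 33342. Images were taken by automated fluorescence microscopy at 10×.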

HT-29 = experiment: Antiproliferative activity against human HT-29 cells assessed as cell viability after 96 hrs by CellTiter-Glo luminescence assay; assay type: functional, cell-based; conditions: HT-29, 96 h; summary of the method: as §1
HeLa [4] = experiment: Stabilization of microtubule in human HeLa cells at 20 ug/ml after 24 hrs by Hoechst staining-based fluorescence microscopic analysis; assay type: functional, cell-based
RAW264.7 [5] = experiment: Cytotoxicity against mouse RAW264.7 cells assessed as cell viability […] by MTT assay; assay type: functional; conditions: in the assay text read “20 hrs” for “24 hrs”
Summary of the method: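 MTT test on extracts at 10 µg/mL and library fractions at 20 µg/mL, dissolved in DMSO. RAW264.7 cells were exposed for 20 h. MTT was then added for 2 h, the medium removed, formazan dissolved in DMSO, and absorbance read at 570 nm.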

PC-3 = experiment: Cytotoxicity against human PC3 cells assessed as cell viability at 10 uM after 24 hrs by MTT assay; assay type: functional, cell-based
RAW264.7 [6] = experiment: Cytotoxicity against mouse RAW264.7 cells assessed as cell viability at 10 uM after 20 hrs by MTT assay

Row | SMILES | IC50 [1] [µg/mL] | IC50 (U-937) [µg/mL] | IC50 (MDA-MB-435) [µg/mL] | IC50 (HT-29) [µg/mL] | IC50 [2] [µg/mL] | Activity (HeLa [3]) | Activity (HeLa [4]) | Activity (RAW264.7 [5]) [µM] | Activity (PC-3) | Activity (RAW264.7 [6])
1 | C=C1C[C@H](C)C[C@@H]2CC=C[C@@H](C/C=C\C(=O)O[C@H]3C[C@@H](O[C@@]3(/C=C/[C@@H]3CC(C)=CCO3)OC)[C@@H](O)[C@@H](O)C1)O2 | > 10 | > 2.5 | > 2.5 | > 2.5 | > 2.5 | Active |  |  |  | 
2 | C/C1=C/C(=O)O[C@@H]2C[C@@H](CC[C@H](C)/C=C\C(=O)CCC1)O[C@@](O)([C@@H]1CSC(=O)N1)C2 | 3.6 (≈ 8.23 µM) | > 2.5 | > 2.5 | > 2.5 | > 2.5 | inactive | inactive |  |  | 
3 | C[C@]12CCC[C@](C)(C(=O)O)[C@@H]1CC[C@@]1(C)c3cocc3CC[C@H]21 |  |  |  |  |  |  |  | >90 |  | 
4 | COc1cccc2c1C(=O)c1c(O)c3c(c(O)c1C2=O)C[C@@](O)(C(=O)CO)C[C@@H]3O[C@H]1C[C@H](N)[C@H](O)[C@H](C)O1 |  |  |  |  |  |  |  |  | Active | Active
5 | COC(CC1=CC[C@]2(C)[C@@H](C)CCC[C@]2(C)C1=O)OC [AIGNOPSANE KETAL] | > 10 | > 2.5 | > 2.5 | > 2.5 | > 2.5 | inactive | inactive |  |  | 
6 | C=C1C[C@H](C)C[C@@H]2CC=C[C@@H](C/C=C\C(=O)O[C@H]3C[C@@H](O[C@H]3/C=C/[C@@H]3CC(C)=CCO3)[C@@H](O)[C@@H](O)C1)O2 [FIJIANOLIDE A] | 1.4 (≈ 2.72 µM) | 0.03 (≈ 0.0583 µM) | 0.02 (≈ 0.0389 µM) | 0.04 (≈ 0.0777 µM) | 0.02 (≈ 0.0389 µM) | Active | inactive |  |  | 
7 | C=C1C[C@H](C)C[C@@H]2CC=C[C@@H](C/C=C\C(=O)O[C@H]([C@@H](O)/C=C/[C@@H]3CC(C)=CCO3)C[C@@H]3O[C@H]3[C@@H](O)C1)O2 [FIJIANOLIDE B] | 0.08 (≈ 0.155 µM) | 0.003 (≈ 0.00583 µM) | 0.002 (≈ 0.00389 µM) | 0.003 (≈ 0.00583 µM) | 0.002 (≈ 0.00389 µM) | Active | inactive |  |  | 
8 | C/C1=C/C(=O)O[C@@H]2C[C@@H](CC[C@H](C)/C=C\C=C\CC1)O[C@@](O)([C@@H]1CSC(=O)N1)C2 [LATRUNCULIN A] | 1.2 (≈ 2.85 µM) | 0.07 (≈ 0.166 µM) | 0.04 (≈ 0.0949 µM) | 0.08 (≈ 0.19 µM) | 0.06 (≈ 0.142 µM) | inactive | Active |  |  | 
9 | C/C1=C/C(=O)O[C@@H]2C[C@@H](CC[C@H](C)/C=C\CC(=O)CC1)O[C@@](O)([C@@H]1CSC(=O)N1)C2 [LATRUNCULONE B] | 1 (≈ 2.29 µM) | 1.18 (≈ 2.7 µM) | > 2.5 | 0.8 (≈ 1.83 µM) | 0.8 (≈ 1.83 µM) | inactive | Active |  |  | 
10 | C=CC/C=C\Cc1csc(C(C)(C)[C@H](O)C/C=C\C(=C)CCNC(=O)OC)n1 [MYCOTHIAZOLE] | 6.7 (≈ 16.6 µM) | 0.01 (≈ 0.0247 µM) | 1 (≈ 2.47 µM) | 0.7 (≈ 1.73 µM) | 1 (≈ 2.47 µM) | inactive | inactive |  |  | 

Second part, led by results:

Row | IC50 [1] [µg/mL] | IC50 (U-937) [µg/mL] | IC50 (MDA-MB-435) [µg/mL] | IC50 (HT-29) [µg/mL] | SMILES | IC50 [2] [µg/mL] | Activity (HeLa [3]) | Activity (HeLa [4]) | Activity (RAW264.7 [5]) [µM] | Activity (PC-3) | Activity (RAW264.7 [6])
11 | 6.5 (≈ 26 µM) | > 2.5 | > 2.5 | > 2.5 | C[C@H]1CCC[C@]2(C)C(=O)/C(=C\C(=O)O)CC[C@]12C [AIGNOPSANOIC ACID A] | > 2.5 | inactive | inactive |  |  | 
12 | > 10 | > 2.5 | > 2.5 | > 2.5 | C[C@H]1CCC[C@]2(C)C(=O)[C@H](C(O)C(=O)O)CC[C@]12C (some centres undefined) [AIGNOPSANOIC ACID B] | > 2.5 | inactive | inactive |  |  | 
13 | 4.8 (≈ 11.4 µM) | > 2.5 | > 2.5 | > 2.5 | C/C(=C/C(=O)O)CC/C=C/C=C\[C@@H](C)CC[C@@H](O)CCCC(=O)c1csc(=O)[nH]1 [APO LATRUNCULIN T] | > 2.5 | inactive | inactive |  |  | 
14 | 1.4 (≈ 2.65 µM) | > 2.5 | > 2.5 | > 2.5 | C=C1C[C@H](C)C[C@@H]2CC=C[C@@H](C/C=C\C(=O)O[C@H]3C[C@@H](O[C@H]3/C=C/[C@@H]3CC(C)=CC(=O)O3)[C@@H](O)[C@@H](O)C1)O2 [FIIJIANOLIDE D] | > 2.5 | Active | inactive |  |  | 
15 | 0.09 (≈ 0.198 µM) | 0.31 (≈ 0.68 µM) | > 2.5 | 0.65 (≈ 1.43 µM) | C/C1=C/C(=O)O[C@@H]2C[C@@H](CC[C@H](C)/C=C\[C@H](O)[C@@H](O)CC1)O[C@@](O)([C@@H]1CSC(=O)N1)C2 [LATRUNCULOL A] | 0.76 (≈ 1.67 µM) | inactive | Active |  |  | 
16 | 2 (≈ 4.26 µM) | > 2.5 | > 2.5 | > 2.5 | CO[C@H]1/C=C\[C@@H](C)CC[C@@H]2C[C@H](C[C@](O)([C@@H]3CSC(=O)N3)O2)OC(=O)/C=C(/C)CC[C@@H]1O [LATRUNCULOL B] | > 2.5 | inactive | Active |  |  | 
17 | > 10 | > 2.5 | > 2.5 | > 2.5 | COC(=O)/C=C1/CC[C@]2(C)[C@@H](C)CCC[C@]2(C)C1=O [METHYL AIGNOPSANOATE] | > 2.5 | inactive | inactive |  |  | 
18 | > 10 | > 2.5 | > 2.5 | > 2.5 | CCCCCCC(C)CCCCCCCCCOC[C@H](O)COC1[C@@H](O)[C@H](O)[C@@H](O)[C@@H]1O (some centres undefined) [SACROTRIDE A] | > 2.5 | inactive | inactive |  |  | 
